Each structure is given as a SMILES string. Some results are limits rather than exact numbers.

Common to all, as to format: in vivo, human
Data set [1] has as its system adults with T2DM. The experiment in a line: Exposure-response analysis of elevated serum calcitonin. The method, boiled down: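 Serum calcitonin was measured by chemiluminescent immunometric assay (range 2.0–2000 pg/mL). Only participants with normal baseline values and post-baseline data were included, without imputation. The proportion with elevated calcitonin at any time until end-of-treatment was plotted with 95% CI against Cavg quantiles, with placebo at zero exposure. A covariate-adjusted exposure-response model was fitted.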

In data set [2] the test system is adults with T2DM. Description: Analysis of GI AEs. In a few lines: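 Adults with T2DM from four phase III trials received once-weekly subcutaneous injections, escalated every 4 weeks (0.25, 0.5, 1.0 mg). Nausea reports were counted from baseline to week 30. Proportions were plotted against time by dose, with each dose split into high/low exposure halves by Cavg at the maintenance dose. Logistic regression adjusted for trial, sex, age group, escalation regimen and Japanese race. LOCF and completer sensitivity analyses were run.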

Data set [3] deals with adults with T2DM. To be noted: semaglutide 0.5 and 1.0 mg.
A short description of data set [4]: Semaglutide exposure: average steady-state concentration. The settings on record: mean Cavg at steady state. In a few lines:
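Plasma samples were taken 4–5 times per participant, at weeks 4, 8, 16 and 30, plus week 56 except in SUSTAIN 1. Assay was validated LC-MS/MS with LLOQ 0.729 nmol/L; samples below it were excluded. Average steady-state concentration at the randomized once-weekly subcutaneous maintenance dose was derived from individual clearance estimates of a population-PK analysis.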

For the molecule `CC[C@H](C)[C@H](NC(=O)[C@H](Cc1ccccc1)NC(=O)[C@H](CCC(=O)O)NC(=O)[C@H](CCCCNC(=O)COCCOCCNC(=O)COCCOCCNC(=O)CC[C@H](NC(=O)CCCCCCCCCCCCCCCCC(=O)O)C(=O)O)NC(=O)[C@H](C)NC(=O)[C@H](C)NC(=O)[C@H](CCC(N)=O)NC(=O)CNC(=O)[C@H](CCC(=O)O)NC(=O)[C@H](CC(C)C)NC(=O)[C@H](Cc1ccc(O)cc1)NC(=O)[C@H](CO)NC(=O)[C@H](CO)NC(=O)[C@@H](NC(=O)[C@H](CC(=O)O)NC(=O)[C@H](CO)NC(=O)[C@@H](NC(=O)[C@H](Cc1ccccc1)NC(=O)[C@@H](NC(=O)CNC(=O)[C@H](CCC(=O)O)NC(=O)C(C)(C)NC(=O)[C@@H](N)Cc1cnc[nH]1)[C@@H](C)O)[C@@H](C)O)C(C)C)C(=O)N[C@@H](C)C(=O)N[C@@H](Cc1c[nH]c2ccccc12)C(=O)N[C@@H](CC(C)C)C(=O)N[C@H](C(=O)N[C@@H](CCCNC(=N)N)C(=O)NCC(=O)N[C@@H](CCCNC(=N)N)C(=O)NCC(=O)O)C(C)C` [semaglutide], in the data set on adults with T2DM [1] (any time after baseline until end‐of‐treatment, 36 of 1395 participants, placebo data included in the analysis), the “proportion of participants with serum calcitonin concentrations above the reference ranges” value turned out to be 2.6%. Further, the “dependence of elevated calcitonin levels on exposure” value in the data set on adults with T2DM [1] (range of exposures achieved with 0.5 and 1.0 mg, no effect vs placebo) is listed as “independent of exposure”. Moreover, the “proportion of participants reporting nausea” value with adults with T2DM [2] (during the first 4 weeks, also for participants with high exposure) is recorded as under 7%. For the same molecule, the “concentration of semaglutide estimated to be tolerated without nausea by 95% of participants” value with adults with T2DM [2] (week 1) was under 5 nM; with adults with T2DM [2] (week 30), over 30 nM. Besides, the “increase from baseline to end‐of‐trial in mean resting pulse rate” value with adults with T2DM [3] was 2−4 bpm. Besides, the Semaglutide exposure in data set [4] (All men, dose 0.5 mg once weekly) is on record as 15.0 nmol/L; in data set [4] (All men, dose 1.0 mg once weekly), 29.9 nmol/L; in data set [4] (All participants, dose 0.5 mg once weekly), 15.3 nmol/L; in data set [4] (All participants, dose 1.0 mg once weekly), 30.6 nmol/L; in data set [4] (All women, dose 0.5 mg once weekly), 15.9 nmol/L; in data set [4] (All women, dose 1.0 mg once weekly), 31.7 nmol/L.

Values taken from publication PMC6099226 (Diabetes, Obesity & Metabolism, 2018).
